Laboratory results from ChEMBL document CHEMBL1155099, “Natural products in parallel synthesis: triazole libraries of nonactic acid” (2008).
Activity calls are given as the source filed them.

What was measured:
Type in all cases: functional, organism-based
Bacillus subtilis = experiment: Antibacterial activity against Bacillus subtilis at 1 mM by almar blue dye reduction assay
Procedure, shortened: (§1)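 Single-point primary screen at 1 mM using Alamar Blue dye reduction as the growth read-out.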

Bacillus anthracis = experiment: Antibacterial activity against Bacillus anthracis at 1mM by almar blue dye reduction assay
Candida albicans = experiment: Antifungal activity against Candida albicans at 1 mM by almar blue dye reduction assay; procedure, shortened: as §1
Bacillus cereus = experiment: Antibacterial activity against Bacillus cereus at 1 mM by almar blue dye reduction assay; procedure, shortened: as §1
Escherichia coli = experiment: Antibacterial activity against Escherichia coli at 1 mM by almar blue dye reduction assay; procedure, shortened: as §1
Staphylococcus aureus = experiment: Antibacterial activity against Staphylococcus aureus at 1 mM by almar blue dye reduction assay; procedure, shortened: as §1
Cryptococcus neoformans = experiment: Antifungal activity against Cryptococcus neoformans at 1 mM by almar blue dye reduction assay; procedure, shortened: as §1
Pseudomonas aeruginosa = experiment: Antibacterial activity against Pseudomonas aeruginosa at 1 mM by almar blue dye reduction assay; procedure, shortened: as §1
Saccharomyces cerevisiae = experiment: Antifungal activity against Saccharomyces cerevisiae at 1 mM by almar blue dye reduction assay; procedure, shortened: as §1

Measured: Activity

Cc1cccc(NC(=O)NCC#Cc2cn([C@H](C)CC3CCC([C@@H](C)C(=O)N(C)Cc4ccccc4)O3)nn2)c1 (single isomer, unassigned)
inactive: all assays above

COc1ccc(C#Cc2cn([C@H](C)C[C@@H]3CC[C@H]([C@@H](C)C(=O)N4CCN(CC5CCCO5)CC4)O3)nn2)cc1 (some centres not stated)
inactive: all assays above

CCCNC(=O)NCC#Cc1cn([C@H](C)CC2CCC([C@@H](C)C(=O)N3CCN(CC4CCCO4)CC3)O2)nn1 (single isomer, unassigned)
inactive: all assays above

CC(C)NC(=O)[C@H](C)[C@H]1CC[C@@H](C[C@@H](C)n2cc(C#Cc3ccccc3)nn2)O1
inactive: all assays above

CCN(CC)C(=O)[C@H](C)[C@H]1CC[C@@H](C[C@@H](C)n2cc(C#Cc3ccc(OC)cc3)nn2)O1
inactive: all assays above

C[C@H](CC1CCC([C@@H](C)C(=O)N(C)Cc2ccccc2)O1)n1cc(C#CCNC(=O)OCc2ccccc2)nn1 (single isomer, unassigned)
inactive: all assays above

C[C@H](C[C@@H]1CC[C@H]([C@@H](C)C(=O)N2CCCC2)O1)n1cc(C#Cc2ccc(-c3ccccc3)cc2)nn1
inactive: all assays above

Cc1cccc(NC(=O)OCC#Cc2cn([C@H](C)CC3CCC([C@@H](C)C(=O)N(C)Cc4ccccc4)O3)nn2)c1 (single isomer, unassigned)
inactive: all assays above

C[C@H](C[C@@H]1CC[C@H]([C@@H](C)C(=O)N2CCCC2)O1)n1cc(C#Cc2ccc(C(F)(F)F)cc2)nn1
inactive: all assays above

CC(C)NC(=O)[C@H](C)C1CCC(C[C@@H](C)n2cc(C#CCOC(=O)OCc3ccccc3)nn2)O1 (single isomer, unassigned)
inactive: all assays above

CC(C)NC(=O)[C@H](C)[C@H]1CC[C@@H](C[C@@H](C)n2cc(C#Cc3ccc(-c4ccccc4)cc3)nn2)O1
inactive: all assays above

C[C@H](C[C@@H]1CC[C@H]([C@@H](C)C(=O)N2CCCC2)O1)n1cc(C#Cc2ccccn2)nn1
inactive: all assays above

COCCNCC#Cc1cn([C@H](C)C[C@@H]2CC[C@H]([C@@H](C)C(=O)N(C)Cc3ccccc3)O2)nn1
inactive: all assays above

COc1ccc(OCC#Cc2cn([C@H](C)C[C@@H]3CC[C@H]([C@@H](C)C(=O)N4CCCC4)O3)nn2)cc1
inactive: all assays above

C[C@H](C[C@@H]1CC[C@H]([C@@H](C)C(=O)N2CCCC2)O1)n1cc(C#CCN2CCC(c3ccccc3)CC2)nn1
inactive: all assays above

C[C@H](C[C@@H]1CC[C@H]([C@@H](C)C(=O)N2CCN(CC3CCCO3)CC2)O1)n1cc(C#CCOc2ccc(C(F)(F)F)cc2)nn1 (some centres not stated)
inactive: all assays above

Cc1cccc(NC(=O)OCC#Cc2cn([C@H](C)CC3CCC([C@@H](C)C(=O)NC(C)C)O3)nn2)c1 (single isomer, unassigned)
inactive: all assays above

CC(C)NC(=O)[C@H](C)[C@H]1CC[C@@H](C[C@@H](C)n2cc(C#CCOc3ccc(C(F)(F)F)cc3)nn2)O1
inactive: all assays above

CCN(CC)C(=O)[C@H](C)[C@H]1CC[C@@H](C[C@@H](C)n2cc(C#CCCCC#N)nn2)O1
inactive: all assays above

CC(C)NC(=O)[C@H](C)[C@H]1CC[C@@H](C[C@@H](C)n2cc(C#CCCCC#N)nn2)O1
inactive: all assays above

CCN(CC)C(=O)[C@H](C)[C@H]1CC[C@@H](C[C@@H](C)n2cc(C#CCOc3ccc(C(F)(F)F)cc3)nn2)O1
inactive: all assays above

C[C@H](CC1CCC([C@@H](C)C(=O)N(C)Cc2ccccc2)O1)n1cc(C#CCOC(=O)OCc2ccccc2)nn1 (single isomer, unassigned)
inactive: all assays above

CC(C)NC(=O)[C@H](C)[C@H]1CC[C@@H](C[C@@H](C)n2cc(C#Cc3ccc(Oc4ccccc4)cc3)nn2)O1
inactive: all assays above
